Measurements taken from article PMC4807855 (Bioorganic & medicinal chemistry, 2014).
Structures can show the parent of a compound that is named as a salt.

Key:
PfENR [1] = biological target: T1, PfENR (Plasmodium falciparum, UniProt Q9BJJ9); assay: PfENR substrate kinetics; format: biochemical; settings: without NAD+ preincubation; for Km / kcat: substrate varied, other substrate held constant
PfENR [2] = biological target: T1, PfENR; assay: PfENR continuous inhibition assay; format: biochemical; settings: for PfENR inhibition in real-time assay: 25 μM of each candidate inhibitor, with and without NAD+ preincubation
[3] = biological target: iodoacetamide-treated PfENR (Plasmodium falciparum, UniProt Q9BJJ9); assay: Celastrol inhibition of iodoacetamide-treated PfENR; format: biochemical; settings: celastrol 50 μM
In short: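 PfENR alkylated with 1 mM iodoacetamide in 100 mM ammonium bicarbonate, 60 min, 25 °C, dark; excess reagent removed by desalting column. Treated enzyme preincubated 45 min at 25 °C with test compound (final 50 μM), 50 μM NAD+, 20 mM Tris/HCl pH 7.4, 150 mM NaCl and 0.01% Triton-X. Activity tested with and without DMSO (5% of volume).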

[4] = system: whole-cell blood-stage P. falciparum; settings: at 1 μM, cell culture; ref 33 (printed 32); cited from earlier work
PfENR [5] = biological target: T1, PfENR; assay: Reversibility of celastrol binding; format: biochemical; settings: incubation at 5 times the IC50 (15 μM), 45 min, 25 °C
[6] = system: chloroquine-sensitive P. falciparum NF; settings: read-out: whole-cell IC50; cited from earlier work
[7] = Solubility under assay conditions; format: physicochemical; settings: PfENR assay reaction mixture
PfENR [8] = biological target: T1, PfENR; settings: cited from earlier work

## NC(=O)C1=CN([C@@H]2O[C@H](COP(=O)(O)OP(=O)(O)OC[C@H]3O[C@@H](n4cnc5c(N)ncnc54)[C@H](O)[C@@H]3O)[C@@H](O)[C@H]2O)C=CC1 [NADH]
PfENR [1]
  Km: 240 ± 40 µM
  kcat: 3.8 ± 1.0 s⁻¹

## C/C=C/C/C=C/CCC(=O)[C@H]1O[C@H]1C(N)=O [cerulenin (CR), cerulenin]
PfENR [2]
  PfENR inhibition in real-time assay: no PfENR inhibition

## CC1=C(O)C(=O)C=C2C1=CC=C1[C@@]2(C)CC[C@@]2(C)[C@@H]3C[C@](C)(C(=O)O)CC[C@]3(C)CC[C@]12C [compound 1, celastrol]
[3]
  inhibition of iodoacetamide-treated PfENR: comparable to that of the untreated protein
[4]
  growth inhibition of whole-cell blood-stage P. falciparum: ≥ 70%
PfENR [5]
  PfENR activity after incubation with inhibitor and 100-fold dilution: identical to the DMSO control
PfENR [2]
  IC50 against PfENR (summary statement): low-micromolar range
  Ki: 5.3 µM
PfENR [2]; IC50, PfENR inhibition, in the presence of 0.01% Triton-X
  IC50: 3.4 µM
PfENR [2]; IC50 against PfENR (summary statement)
  IC50: ~5 µM
PfENR [2]; average IC50, PfENR inhibition, with NAD+ preincubation (50 μM, 45 min, 25 °C)
  IC50: 5.9 µM
PfENR [2]; average IC50, PfENR inhibition, without NAD+ preincubation
  IC50: 4.7 µM
PfENR [2]; varied crotonyl-CoA at fixed NADH
  inhibition mechanism: noncompetitive inhibition
[6]
  IC50: 560 µM

## CC[C@@]1(O)C[C@H](O[C@H]2C[C@H](N(C)C)[C@H](O[C@H]3C[C@H](O)[C@H](O[C@H]4CCC(=O)[C@H](C)O4)[C@H](C)O3)[C@H](C)O2)c2c(cc3c(c2O)C(=O)c2c(O)cccc2C3=O)[C@H]1C(=O)OC [compound 2, aclacinomycin A (aclarubicin)]
PfENR [2]
  PfENR inhibition in real-time assay: increase in absorbance relative to the DMSO and cerulenin controls
[7]
  solubility: ≤ 25 µM

## CC(C)=CCC[C@]1(C)C=Cc2c(O)c3c(c(CC=C(C)C)c2O1)O[C@]12C(=C[C@@H]4C[C@H]1C(C)(C)O[C@@]2(C/C=C(/C)C(=O)O)C4=O)C3=O [compound 4, gambogic acid]
PfENR [2]
  PfENR inhibition in real-time assay: no ENR inhibition

## C/C=C/C(=O)SCCNC(=O)CCNC(=O)[C@H](O)C(C)(C)COP(=O)(O)OP(=O)(O)OC[C@H]1O[C@@H](n2cnc3c(N)ncnc32)[C@H](O)[C@@H]1OP(=O)(O)O [crotonyl-CoA, crotonyl coenzyme A trilithium salt]
PfENR [1]
  Km: 170 ± 60 µM
  kcat: 1.0 ± 0.2 s⁻¹
  kcat/Km ratio: 6000 ± 1100 M⁻¹ s⁻¹

## Oc1cc(Cl)ccc1Oc1ccc(Cl)cc1Cl [triclosan (TCL), triclosan]
PfENR [2]
  PfENR inhibition in real-time assay: no change in NADH consumption
PfENR [8]
  PfENR inhibitor potency (literature): picomolar

## dihydroergotoxine [compound 3]
PfENR [2]
  PfENR inhibition in real-time assay: no ENR inhibition
